# Screening data from PubChem BioAssay.
# An excerpt weighted towards active compounds, which were near 4% of everything screened.
# Measles CPE: compounds protecting cells from measles virus cytopathic effect, primary screen, measles RdRp inhibitor project, single point, MLSMR library, absorbance. AID 841, 2007. 1.5% of 140,000 active. Measles virus-infected cells, CPE protection. protection (pct of control), % at 4 µM; in the data active = protection mostly above about 24%, no sharp cut-off; inactive = mostly below about 26%
# Yeast life ext: compounds extending yeast replicative lifespan, primary screen, S. cerevisiae, OD615 | 0.68% of 130,000 active | AID 775, 2007 | inhibition of the nicotinamide effect, % at 10 µM | S. cerevisiae growth with nicotinamide; deaD strain in restrictive glucose medium;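 active = inhibition above a set limit, placed 3 SD over the median of all compounds, cut at about 26% in these data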;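 note: 0% = nicotinamide-treated wells and 100% = cells grown without nicotinamide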
#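 Buffer or medium: CSMM-D glucose medium, restrictive; test system: modified budding yeast, DeaD strain; compound: single dose 10 µM compound, 0.25% DMSO; schedule: culture preincubation 4 h, compound exposure 48 h, both 30 °C; detection: optical density (absorbance) at 615 nm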
# MDM2 E3 inh: MDM2-luciferase reporter signal enhancers, primary screen, MDM2 E3 ligase inhibitor project, cell-based, luminescence, 1536-well; AID 1230, 2008; E3 ubiquitin-protein ligase Mdm2 (Homo sapiens), Q00987; signal enhancement, % at 5 µM; cell-based MDM2 ubiquitination luciferase reporter, 2 h; 0 = plate control, 100 = twice control, blank-subtracted; 0.11% of 210,000 active;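 active = signal enhancement of 30% or more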;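 note: luminescence tracks abundance of the self-degrading MDM2-luciferase fusion protein; higher signal means inhibition of MDM2 E3 ligase activity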
# Target sequence (Q00987 whole entry, looked up, the tested form may be a part): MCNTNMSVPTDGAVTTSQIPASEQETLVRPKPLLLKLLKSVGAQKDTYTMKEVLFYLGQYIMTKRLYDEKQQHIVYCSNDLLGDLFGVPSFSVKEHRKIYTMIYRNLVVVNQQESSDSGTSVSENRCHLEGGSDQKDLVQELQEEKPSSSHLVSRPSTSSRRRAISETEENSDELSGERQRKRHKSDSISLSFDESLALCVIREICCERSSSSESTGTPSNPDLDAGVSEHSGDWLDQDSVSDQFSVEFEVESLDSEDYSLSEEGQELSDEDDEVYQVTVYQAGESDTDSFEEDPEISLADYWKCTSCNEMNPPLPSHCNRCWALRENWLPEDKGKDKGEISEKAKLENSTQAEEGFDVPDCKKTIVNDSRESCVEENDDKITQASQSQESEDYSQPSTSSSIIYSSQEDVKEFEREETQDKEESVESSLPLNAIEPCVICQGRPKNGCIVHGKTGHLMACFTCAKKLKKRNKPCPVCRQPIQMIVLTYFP
#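 system = mammalian cells stably expressing self-ubiquitinating, self-degrading MDM2 E3–luciferase fusion | quantity = 2000 cells per well seeded | incubation = 4 h cell settling then 2 h compound exposure, 37 °C | signal = SteadyLite luminescence, 15 min reagent step | benchmarks = plate control and blank wells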
# Yeast growth inh: growth inhibitors of yeast BB579 in restrictive medium, primary screen, yeast lifespan-shortening project, S. cerevisiae; OD615, 48 h; inhibition, % at 10 µM; 0.51% of 140,000 active; AID 804, 2007;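 active = inhibition above a set limit, 3 SD over the mean compound inhibition, cut at about 44% in these data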
#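 System: DeaD yeast strain BB579; buffer or medium: CSMM-D dextrose restrictive medium; technique: OD at 615 nm; schedule: 4 h cell preincubation, 48 h compound exposure, 30 °C humidified; doses: single 10 µM dose; controls: amphotericin B 10 µg/mL, positive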
# RAM network inh: inhibitors of the yeast RAM network, primary screen, dse1pr::URA3 reporter, 5-FOA selection | inhibition, % at 50 µM | 1.8% of 190,000 active | S. cerevisiae dse1pr::URA3 reporter, 5-FOA growth OD615, 2 d; analog-sensitive cbk1-as2 kinase mutant strain;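 active = inhibition above a set limit, 3 SD over mean compound inhibition, cut at about 8.4% in these data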;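 note: 0% = DMSO-only wells with no growth and 100% = 10 µM 1-NA-PP1 full growth; inhibition rescues growth on 5-FOA so higher OD means more RAM inhibition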
# INS promoter inh: inhibitors of insulin promoter-driven GFP, primary screen, imaging, TRM-6 cells (human fetal islet line), eGFP reporter, cell count. reporter expression induced with tamoxifen. inhibition, % at 2 µM. 0.9% of 130,000 active. AID 1273, 2008;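 active = inhibition above the mean plus 3 SD, with well images judged a real hit on visual review, cut at about 60% in these data, passing the limit was not always enough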
# An asterisk follows results filed as active; . = no result given.
SMILES,Measles CPE,Yeast life ext,MDM2 E3 inh,Yeast growth inh,RAM network inh,INS promoter inh
C/C(=N\O)C(C)(C)Nc1cccc(Br)c1,.,.,-14,.,.,.
O=C(CSc1nnc(SCc2cccc3ccccc23)s1)c1ccc2c(c1)OCO2,20,-7,-13,-36,8.8*,-40
Cc1ccc(OCc2nnc(SCC(=O)O)n2N)cc1,40*,-7,-17,-14,0,-9
CC(=O)Cc1nsc(Nc2ccc(C)cc2)n1,.,.,38*,.,0,25
Cc1csc(SCC(=O)NC23CC4CC(CC(C4)C2)C3)n1,14,39*,-14,-59,0,-20
Cc1c(C(=O)N(C)Cc2ccccc2)oc2ccc(S(=O)(=O)N3CCCC3)cc12,81*,-9,-17,-24,1,29
O=C(Nc1cc(Cl)ccc1N1CCCCC1)c1cccs1,21,-10,-6,-48,4,-34
O=[N+]([O-])c1cc(/C=N/O)ccc1SCc1ccccc1,75*,-8,-14,-28,4,-20
COC(=O)CN1C(=S)N(c2ccc(OC)cc2)C(=O)/C1=C/c1ccc(OC)cc1,.,.,2,.,11*,48
COc1ccc(C(=O)On2c(-c3ccc(Br)cc3)nc3ccccc3c2=O)cc1,7,96*,-18,-33,3,-6
CCOc1ccccc1CNC(=O)c1cc2oc3ccccc3c2n1C,77*,-9,-13,-28,2,16
Cc1ccccc1NC(=O)CC(O)(C(F)(F)F)C(F)(F)F,12,32*,-23,-20,1,54
CCOCC(=O)Nc1nc(-c2ccccc2)c(CC)s1,2,-10,-21,-45,1,.
COc1ccc(OC)c(NC(=O)CSc2ccc3nnc(-c4cccnc4)n3n2)c1,.,.,-12,.,4,55
Cc1cc[n+](-c2nc([O-])sc2/C=N/Nc2ccc([N+](=O)[O-])cc2)cc1,49*,-11,-11,-33,3,-4
CCCCN(CCCC)C(=S)N/N=C/c1c(C)[nH]n(-c2ccccc2)c1=O,3,-12,-14,78*,3,.
COc1ccc(-n2c(SCC#N)nnc2-c2ccc(NS(=O)(=O)c3ccc(C)cc3)cc2)cc1,4,-5,-9,-43,8.5*,.
Cc1cccc(N2C(=O)C(Oc3ccc(Cl)cc3Cl)C2C=O)c1C (stereo not drawn),12,51*,-6,-27,4,10
O=C1OC(/C=C/c2ccc(Cl)cc2Cl)=NC/1=C\c1cccs1,33,1,6,-43,9.5*,.
CCN(CC)C(=O)c1ccc2nc(-c3ccccc3)c(-c3ccccc3)nc2c1,1,-3,6,-54,1,67*
Cc1cccc(NC(=O)CN2C(=O)N/C(=C/c3cc(C)n(C)c3C)C2=O)c1,.,.,-4,.,5,83*
CC(C)Sc1nc2ccccc2n1CC(=O)NCc1ccc2c(c1)OCO2,20,-16,-9,-31,2,91*
CCCC(C)NC(=O)COc1ccc(Sc2ccc(OCC(=O)NC(C)CCC)cc2)cc1 (stereo not drawn),21,7,.,-54,10*,-42
CCN(CC)S(=O)(=O)c1ccc(C)c(C)c1,18,-2,-10,4,1,10
O=S(=O)(Nc1nc2ccccc2nc1Cl)c1ccccc1,19,30*,-5,-4,0,.
SMILES,Measles CPE,Yeast life ext,MDM2 E3 inh,Yeast growth inh,RAM network inh,INS promoter inh
Clc1ccc(OCCn2cnc(Cl)c2Cl)cc1,.,.,-11,.,.,.
COc1ccc(-c2nc(N)ncc2Oc2ccccc2Br)c(O)c1,5,-7,-14,-37,4,-64
O=c1[nH]c2ccccc2nc1Cc1ccccc1,17,43*,-7,-72,1,.
Cc1ccc(OCC(=O)NC(=S)Nc2ccc(Br)cn2)cc1C,.,.,5,.,9.5*,.
CN1CCN(C(=S)NC(=O)c2ccc(C(C)(C)C)cc2)CC1,2,2,1,-6,0,67*
CN(C)CCCN=Cc1c(O)n(Cc2ccc3c(c2)OCO3)c(=O)c2ccccc12,.,.,-9,.,3,.
O=c1cc(/N=C/c2coc3c(ccc4ccccc43)c2=O)[nH]c(=S)[nH]1,14,4,-5,-36,11*,-7
Cc1cccc(NC(=O)CN2C(=O)N/C(=C/c3cc(C)n(-c4ccncc4)c3C)C2=O)c1,6,1,-27,-11,-2,7
O=C(c1cccc2ccccc12)C1CCCN(C(=O)c2ccc(N3CCOCC3)cc2)C1 (stereo not drawn),.,.,0,.,1,33
N#Cc1ccccc1Sc1ccccc1C(=O)Nc1ccccc1,15,-15,-16,-16,0,10
COc1cccc(NC(=O)NC2CCCc3ccccc32)c1 (stereo not drawn),.,.,-18,.,8.8*,.
CCN=C1S/C(=C\c2ccc(O)c(OCC)c2)C(=O)N1CC,7,-1,9,-62,2,25
COc1ccc(C2CC(c3cccs3)=NN2C(=O)CSc2nc3c(cnn3-c3ccccc3)c(=O)[nH]2)cc1 (stereo not drawn),6,4,.,-32,6,-15
O=C(O)C1=C[C@@H](c2coc3ccccc3c2=O)C[C@@H](OCCCCO)O1,.,.,.,.,1,.
CN(C)c1cc[n+](CC(=O)Nc2ccc(Oc3ccccc3)cc2)cc1,.,.,-9,.,2,-3
O=S1(=O)NC(=NCc2ccco2)c2ccccc21,18,-14,-5,-28,1,16
O=C(Oc1c(Cl)cc(Cl)c2cccnc12)c1cccs1,6,.,-1,99*,0,29
Cc1cc(=O)[nH]c2c1c(C)nn2C(C)(C)C,.,.,-6,.,.,.
CC(C)(C#CCN1CCCCC1)OCCOC(c1ccccc1)c1ccccc1,6,1,-5,-14,2,-22
O=C(O)CC(=O)Nc1cc(Cl)ccc1O,7,-5,-4,-42,0,27
CCCn1nc(C(=O)Oc2ccc3c(C)cc(=O)oc3c2)c2ccccc2c1=O,15,9,-4,-25,2,37
CC1=C(CC/C(C)=N/NC(N)=S)C(C)(C)CCC1,22,.,.,-30,1,-176
COc1cc(NC(=O)Cn2c(=O)n(CC3CCCO3)c(=O)c3ccccc32)cc(OC)c1 (stereo not drawn),.,.,-7,.,10*,8
CCN(CC)c1ccc(CN2CCCCCC2)cc1,20,-14,-2,-42,0,0
